The values that follow come from PMC3228909 (Journal of medicinal chemistry, 2011).

As a reminder, the Ki is the equilibrium dissociation constant of an inhibitor or competing ligand from its target. A high value points to lower affinity.

Data set [1] concerns the target Aβ plaques in postmortem AD brain homogenates (Homo sapiens, UniProt P05067). The class given is binding.
The conditions of data set [2]: normal mice, iv, cited from earlier work.
The target in data set [3] is Aβ plaques in postmortem human brain sections (Homo sapiens, UniProt P05067). Put plainly: In vitro autoradiography of postmortem human brain sections. In kind it is binding. The essentials:
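Frozen postmortem brains (confirmed CAA, AD, control) cut at 20 µm. Sections incubated 1 h with the 18F-labelled test compound in 40% ethanol. Washes: saturated Li2CO3 in 40% ethanol (2 min, twice), then 40% ethanol (2 min, once), then a 30 s water rinse. Dried sections exposed to film for 12–18 h; developed images digitized.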

Data set [4] concerns the target Aβ plaques in CAA brain sections (Homo sapiens, UniProt P05067). Put plainly: Thioflavin S fluorescent staining of neighboring CAA occipital brain sections. The essentials:
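Brain sections fixed in 10% neutral buffered formalin for 1 hr. Autofluorescence quenched with 0.05% KMnO4, then bleached in 0.2% K2S2O5/0.2% oxalic acid. Stained 3–5 min with 0.025% thioflavin S in 40% ethanol, differentiated in 50% ethanol. Imaged by fluorescence microscopy with a CCD digital camera.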

Values joined by “and” are separate entries in the source; they are usually repeats but may differ in a detail not shown here. Identical values can stand only once. Like-named read-outs stand apart in the source and are kept apart here.

Chain of Aβ plaques in postmortem AD brain homogenates (P05067 672-711 limits assumed): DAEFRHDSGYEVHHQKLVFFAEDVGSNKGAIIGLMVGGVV
Chain of Aβ plaques in postmortem human brain sections (P05067 672-711 limits assumed): as above
Chain of Aβ plaques in CAA brain sections (P05067 672-711 limits assumed): as above

On to `CNc1ccc(/C=C/c2ccc(OCCOCCOCCOCCOCCOCC(COCCOCCOCCOCCOCCOc3ccc(/C=C/c4ccc(NC)cc4)cn3)OCCF)nc2)cc1` [Compound 8b], for which the Ki in data set [1] amounted to 3.24 nM. In other words, the single-digit nanomolar range.

With `CNc1ccc(/C=C/c2ccc(OCCOCCOCCOCCOCCOCCOCC(COCCOCCOCCOCCOCCOCCOc3ccc(/C=C/c4ccc(NC)cc4)cn3)OCCF)nc2)cc1` [Compound 8c], in data set [1], the Ki came out at 7.71 nM. This Ki is about 2.4-fold higher than that of the compound before.

Regarding `CNc1ccc(/C=C/c2ccc(OCCOCCOCC[18F])nc2)cc1` [[^18F]5, [^18F]florbetapir f 18], in data set [2] (2 min post injection), the “Biodistribution, Blood” value is 3.14 ± 0.69 % dose/gram; the “Biodistribution, Bone” value is 1.43 ± 0.09 % dose/gram; the “Biodistribution, Brain (brain uptake)” value is 7.8 % dose/gram and 7.77 ± 1.70 % dose/gram; the “Biodistribution, Kidney” value is 10.9 ± 2.63 % dose/gram. Moreover, in data set [2] (2 min post injection), the “Biodistribution, Liver” value is on record as 21.5 ± 1.07 % dose/gram and the “Biodistribution, Muscle” value is 1.06 ± 0.39 % dose/gram. In data set [2] (30 min post injection), the “Biodistribution, Blood” value is 2.80 ± 0.44 % dose/gram; the “Biodistribution, Bone” value was 1.22 ± 0.17 % dose/gram; the “Biodistribution, Brain” value was 1.59 ± 0.22 % dose/gram; the “Biodistribution, Kidney” value is on record as 6.31 ± 0.58 % dose/gram. Also, in data set [2] (30 min post injection), the “Biodistribution, Liver” value is on record as 12.9 ± 0.72 % dose/gram and the “Biodistribution, Muscle” value is on record as 1.78 ± 0.34 % dose/gram. Also, the “Autoradiographic labeling of brain sections” value in data set [3] (AD brain sections) was “labeled intensely”. In data set [3] (healthy control (HC) brain sections), the “Autoradiographic labeling of brain sections” value is given as “very low labeling”.

Take thioflavin S: the “Fluorescent staining of brain sections compared with [18F]8a autoradiography” value in data set [4] was “same labeling of the major blood vessels”.
